Test results from ChEMBL document CHEMBL1137338, “Effects of substitution on 9-(3-bromo-4-fluorophenyl)-5,9-dihydro-3H,4H-2,6-dioxa-4- azacyclopenta[b]naphthalene-1,8-dione, a dihydropyridine ATP-sensitive potassium channel opener” (J Med Chem, 2006).

The molecules below were run against Sulfonylurea receptor 2, Kir6.2 (Homo sapiens, UniProt O60706+Q14654) (assay: Ability to open human urinary bladder Kir6.2 channel containing SUR2B in Ltk cells by FLIPR assay).
Sulfonylurea receptor 2, Kir6.2, sequence (Q14654 whole entry): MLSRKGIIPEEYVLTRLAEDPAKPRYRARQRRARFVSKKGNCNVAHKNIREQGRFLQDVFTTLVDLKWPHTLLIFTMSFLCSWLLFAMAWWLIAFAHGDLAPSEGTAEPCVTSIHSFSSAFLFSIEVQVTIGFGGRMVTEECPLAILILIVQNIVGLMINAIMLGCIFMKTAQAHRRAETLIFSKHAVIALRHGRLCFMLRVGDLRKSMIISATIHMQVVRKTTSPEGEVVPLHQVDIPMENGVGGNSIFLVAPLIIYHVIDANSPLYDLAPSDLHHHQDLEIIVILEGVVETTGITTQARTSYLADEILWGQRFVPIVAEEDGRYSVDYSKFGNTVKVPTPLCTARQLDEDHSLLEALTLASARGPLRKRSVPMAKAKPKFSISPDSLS
Sulfonylurea receptor 2, Kir6.2, sequence (O60706 whole entry): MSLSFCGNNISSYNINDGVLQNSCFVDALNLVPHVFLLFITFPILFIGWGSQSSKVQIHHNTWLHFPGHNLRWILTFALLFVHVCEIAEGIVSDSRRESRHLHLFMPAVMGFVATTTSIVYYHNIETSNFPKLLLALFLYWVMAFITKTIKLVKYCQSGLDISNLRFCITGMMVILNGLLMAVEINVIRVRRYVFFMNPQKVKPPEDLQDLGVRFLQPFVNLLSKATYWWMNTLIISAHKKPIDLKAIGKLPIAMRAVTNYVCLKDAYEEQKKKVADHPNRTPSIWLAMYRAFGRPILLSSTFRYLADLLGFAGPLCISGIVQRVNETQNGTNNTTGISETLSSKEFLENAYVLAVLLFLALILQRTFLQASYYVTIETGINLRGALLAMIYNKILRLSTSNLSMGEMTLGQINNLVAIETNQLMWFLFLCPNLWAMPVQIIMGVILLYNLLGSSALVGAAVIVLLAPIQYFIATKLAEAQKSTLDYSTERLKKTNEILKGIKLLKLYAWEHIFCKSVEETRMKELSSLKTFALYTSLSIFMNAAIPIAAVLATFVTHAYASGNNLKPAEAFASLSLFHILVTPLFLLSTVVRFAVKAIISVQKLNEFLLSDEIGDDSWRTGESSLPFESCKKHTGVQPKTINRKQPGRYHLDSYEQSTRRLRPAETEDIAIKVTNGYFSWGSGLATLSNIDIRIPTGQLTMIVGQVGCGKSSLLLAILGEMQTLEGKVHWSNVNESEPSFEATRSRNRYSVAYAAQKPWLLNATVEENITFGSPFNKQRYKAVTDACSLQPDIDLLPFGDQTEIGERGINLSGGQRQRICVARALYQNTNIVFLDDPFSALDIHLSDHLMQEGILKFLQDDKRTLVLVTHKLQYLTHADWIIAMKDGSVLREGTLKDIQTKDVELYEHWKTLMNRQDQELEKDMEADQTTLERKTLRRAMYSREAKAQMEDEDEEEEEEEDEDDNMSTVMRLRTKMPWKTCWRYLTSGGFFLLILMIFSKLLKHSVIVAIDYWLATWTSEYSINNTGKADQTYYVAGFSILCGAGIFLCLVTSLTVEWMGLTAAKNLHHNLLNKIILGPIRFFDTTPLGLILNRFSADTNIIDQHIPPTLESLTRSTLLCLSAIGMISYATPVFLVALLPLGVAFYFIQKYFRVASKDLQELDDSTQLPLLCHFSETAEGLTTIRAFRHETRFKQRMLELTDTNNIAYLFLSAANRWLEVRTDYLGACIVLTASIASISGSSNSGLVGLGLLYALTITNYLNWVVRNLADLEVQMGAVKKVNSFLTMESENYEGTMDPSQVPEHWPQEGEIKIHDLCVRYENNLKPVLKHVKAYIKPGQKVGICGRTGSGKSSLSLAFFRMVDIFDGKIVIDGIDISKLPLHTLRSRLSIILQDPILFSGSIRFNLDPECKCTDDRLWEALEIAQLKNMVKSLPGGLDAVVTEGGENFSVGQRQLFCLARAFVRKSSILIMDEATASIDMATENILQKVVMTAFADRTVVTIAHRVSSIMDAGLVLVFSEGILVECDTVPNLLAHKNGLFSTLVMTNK
Assay type: functional, cell-based
Method in brief: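 Ltk- cells stably transfected with the Kir6.2/SUR2B exon 17- splice variant. Membrane potential was followed with DiBAC dye in a 96-well cell-based kinetic fluorescence (FLIPR) assay. The highest concentration tested was 10 µM. Each compound's maximal fluorescence response was expressed as % of the response to the reference opener.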
For `O=C1COCC2=C1C(c1ccc(F)c(Br)c1)C1=C(O)C3(CCCC3)OCC1=N2` (configuration not stated), the EC50 was > 10000 nM.
An EC50 of 1620 nM was found for `CC[C@H]1OCC(O)=C2C1=NC1=C(C(=O)COC1)[C@H]2c1ccc(Cl)c(Br)c1` (racemic) in this work.
An EC50 of 67.6 nM was found for `CCC[C@H]1OC(O)=C2C1=NC1=C(C(=O)COC1)[C@H]2c1ccc(F)c(Cl)c1` (racemic) in this work.
An EC50 of 1580 nM was found for `CC[C@H]1OCC(O)=C2C1=NC1=C(C(=O)COC1)[C@H]2c1ccc(C)c(Br)c1` (racemic) in this work.
An EC50 of 603 nM was found for `CCC[C@H]1OC(O)=C2C1=NC1=C(C(=O)COC1)[C@H]2c1ccc(Cl)c(Cl)c1` (racemic) in this work.
An EC50 of 331 nM was found for `CCC[C@H]1OC(O)=C2C1=NC1=C(C(=O)COC1)[C@H]2c1ccc(Br)c(Br)c1` (racemic) in this work.
An EC50 of 174 nM was found for `CCC[C@H]1OC(O)=C2C1=NC1=C(C(=O)COC1)[C@H]2c1ccc(Cl)c(Br)c1` (racemic) in this work.
`CC[C@@H]1OCC2=C(C1=O)[C@@H](c1ccc(F)c(Br)c1)C1=C(O)OCC1=N2` (racemic) was tested, and the EC50 was > 10000 nM.
An EC50 of 1000 nM was found for `C[C@H]1OC(O)=C2C1=NC1=C(C(=O)COC1)[C@H]2c1ccc(F)c(Br)c1` (racemic) in this work.
An EC50 of 105 nM was found for `CC[C@H]1OCC(O)=C2C1=NC1=C(C(=O)COC1)[C@H]2c1ccc(Cl)c(Cl)c1` (racemic) in this work.
An EC50 of 22.9 nM was found for `COC[C@H]1OC(O)=C2C1=NC1=C(C(=O)COC1)[C@H]2c1ccc(F)c(Br)c1` (racemic) in this work.
An EC50 of 398 nM was found for `CCC[C@H]1OC(O)=C2C1=NC1=C(C(=O)COC1)[C@H]2c1ccc(C)c(Br)c1` (racemic) in this work.
An EC50 of 5.13 nM was found for `CCC[C@@H]1OC(O)=C2C1=NC1=C(C(=O)COC1)[C@H]2c1ccc(F)c(Br)c1` (racemic) in this work.
An EC50 of 427 nM was found for `CCC[C@H]1OC(O)=C2C1=NC1=C(C(=O)COC1)[C@H]2c1ccc(Br)c(Cl)c1` (racemic) in this work.
An EC50 of 3470 nM was found for `CC[C@H]1OC(O)=C2C1=NC1=C(C(=O)COC1(C)C)[C@H]2c1ccc(F)c(Br)c1` (racemic) in this work.
An EC50 of 35.5 nM was found for `CC[C@@H]1OC(O)=C2C1=NC1=C(C(=O)COC1)[C@H]2c1ccc(F)c(Br)c1` (racemic) in this work.
An EC50 of 14.1 nM was found for `CC[C@@H]1OCC(O)=C2C1=NC1=C(C(=O)COC1)[C@H]2c1ccc(F)c(Br)c1` (racemic) in this work.
An EC50 of 457 nM was found for `C[C@@H]1OCC2=C(C1=O)[C@H](c1ccc(F)c(Br)c1)C1=C(O)OCC1=N2` (racemic) in this work.
An EC50 of 135 nM was found for `CC[C@H]1OCC(O)=C2C1=NC1=C(C(=O)COC1)[C@H]2c1ccc(Br)c(Br)c1` (racemic) in this work.
`CC(C)C[C@H]1OC(O)=C2C1=NC1=C(C(=O)COC1)[C@H]2c1ccc(F)c(Br)c1` (racemic) was tested, and the EC50 was > 10000 nM.
An EC50 of 457 nM was found for `CC[C@H]1OCC(O)=C2C1=NC1=C(C(=O)COC1)[C@H]2c1ccc(F)c(Cl)c1` (racemic) in this work.
An EC50 of 2190 nM was found for `CCCC[C@H]1OC(O)=C2C1=NC1=C(C(=O)COC1)[C@H]2c1ccc(F)c(Br)c1` (racemic) in this work.
An EC50 of 12000 nM was found for `CC[C@H]1OCC(O)=C2C1=NC1=C(C(=O)COC1)[C@H]2c1ccc(F)c(I)c1` (racemic) in this work.
An EC50 of 1000 nM was found for `CC[C@H]1OCC(O)=C2C1=NC1=C(C(=O)COC1)[C@H]2c1ccc(Br)c(Cl)c1` (racemic) in this work.
An EC50 of 186 nM was found for `CC[C@H]1OCC(O)=C2C1=NC1=C(C(=O)COC1)[C@H]2c1ccc(F)c(Br)c1` (racemic) in this work.
An EC50 of 501 nM was found for `C[C@@H]1OCC2=C(C1=O)[C@@H](c1ccc(F)c(Br)c1)C1=C(O)OCC1=N2` (racemic) in this work.
An EC50 of 75.9 nM was found for `CCC[C@H]1OC(O)=C2C1=NC1=C(C(=O)COC1)[C@H]2c1ccc(F)c(I)c1` (racemic) in this work.
An EC50 of 5.5 nM was found for `C[C@@H]1OC(O)=C2C1=NC1=C(C(=O)COC1)[C@H]2c1ccc(F)c(Br)c1` (racemic) in this work.
An EC50 of 282 nM was found for `CC[C@H]1OC(O)=C2C1=NC1=C(C(=O)C(C)(C)OC1)[C@H]2c1ccc(F)c(Br)c1` (racemic) in this work.
`CCCCC[C@H]1OC(O)=C2C1=NC1=C(C(=O)COC1)[C@H]2c1ccc(F)c(Br)c1` (relative stereo) was tested, and the EC50 was > 10000 nM.
With `CCCCC[C@@H]1OC(O)=C2C1=NC1=C(C(=O)COC1)[C@H]2c1ccc(F)c(Br)c1` (relative stereo) the EC50 was > 10000 nM.
`CC(C)[C@H]1OC(O)=C2C1=NC1=C(C(=O)COC1)[C@H]2c1ccc(F)c(Br)c1` (relative stereo) was tested, and the EC50 was > 10000 nM.
